High-throughput results deposited in PubChem BioAssay by Broad Institute.
Glyco luc inh = blocks N-linked glycosylation in D54 reporter cells; reporter increase, % at 12.5 µM; D54 ERlucT glycosylation luciferase reporter, 24 h; percent of 100 nM tunicamycin response; AID 588692; 0.23% of 360,000 active;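 active = mean luciferase reporter signal, scaled so untreated is 0 and the glycosylation-blocking control 100, at or above a set limit in every replicate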;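 also: luciferase carries N-glycosylation sites so blocking glycosylation raises the light; 0% = median of neutral control wells and 100% = median of 100 nM tunicamycin wells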
RAD54 branch = blocks human RAD54 Holliday junction branch migration | FAM/BHQ fluorescence | 0.14% of 360,000 active | Q92698 | inhibition, % at 10.4 µM;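 active = mean normalized replicate activity at least 40 and at least half of replicates scoring 40 or more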;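 also: 0% = median of neutral control wells and 100% = median of positive control wells; inhibitors cause a drop in the FAM fluorescence signal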
Target sequence (Q92698 whole entry, looked up): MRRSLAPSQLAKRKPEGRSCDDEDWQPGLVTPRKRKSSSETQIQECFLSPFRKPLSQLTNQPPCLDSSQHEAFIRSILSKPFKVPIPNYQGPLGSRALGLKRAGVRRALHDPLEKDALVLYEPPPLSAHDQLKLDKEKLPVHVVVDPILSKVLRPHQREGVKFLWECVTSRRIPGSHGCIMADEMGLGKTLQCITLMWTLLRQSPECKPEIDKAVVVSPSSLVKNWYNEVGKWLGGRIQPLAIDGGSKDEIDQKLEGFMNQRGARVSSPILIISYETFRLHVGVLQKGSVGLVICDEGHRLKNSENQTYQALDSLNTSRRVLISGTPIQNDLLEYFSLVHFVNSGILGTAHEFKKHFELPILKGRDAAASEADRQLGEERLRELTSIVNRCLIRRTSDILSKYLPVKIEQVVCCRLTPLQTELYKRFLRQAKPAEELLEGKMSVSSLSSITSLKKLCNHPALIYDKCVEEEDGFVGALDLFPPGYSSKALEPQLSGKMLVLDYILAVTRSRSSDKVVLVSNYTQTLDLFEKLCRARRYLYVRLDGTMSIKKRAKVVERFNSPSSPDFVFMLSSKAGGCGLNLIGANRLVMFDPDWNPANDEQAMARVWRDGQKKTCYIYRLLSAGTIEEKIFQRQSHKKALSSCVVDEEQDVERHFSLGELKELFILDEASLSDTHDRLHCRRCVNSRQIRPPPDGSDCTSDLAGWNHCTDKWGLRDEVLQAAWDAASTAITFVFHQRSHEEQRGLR
MLL AF4-AF9 inh = blocks AF4 peptide binding to human AF9; P42568; AlphaScreen, biotin-AF4 peptide binding to FLAG-AF9; inhibition, % at 10 µM; 0.47% of 350,000 active; AID 651704;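 active = every replicate reaching a set inhibition limit, whatever the replicate mean, cut at about 25% in these data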;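 also: 0% = plate neutral control median and 100% = total signal loss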
RAD52 inh = inhibitors of human RAD52 DNA annealing; P43351; recombinant RAD52 DNA annealing, FRET fluorescence; inhibition, % at 18.7 µM; 0.46% of 360,000 active;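 active = every replicate showing at least 50% inhibition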
FN deposition inh = fibronectin deposition inhibition. AH1F fibroblasts, Alexa488-fibronectin deposition fluorescence, overnight. inhibition, % at 12.6 µM. AID 743247. 0.086% of 350,000 active;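 active = mean inhibition across replicates of 30% or more, regardless of how many single replicates reach that level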;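 also: positive control wells lacked labelled fibronectin entirely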
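Assay system: AH1F fibroblast monolayer, labelled fibronectin deposition. Amount: 10000 cells per well. Also added: labelled fibronectin 24 nM. Compound: single-point pinned compound. Incubation: cell attachment 1 h, compound and FN exposure overnight. Detection: fluorescence after three HBSS washes, excitation 485 nm, emission 525 nm. Read-out: inhibition of fibronectin deposition signal.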
* = called active by the depositor; ? = inconclusive; . = no result given; ! = not confirmed by another sample. Rows were chosen to be rich in hits. Some 0.92% of all compounds tested hit in one or more screens of this group.

SMILES | Glyco luc inh | RAD54 branch | MLL AF4-AF9 inh | RAD52 inh | FN deposition inh
CCN(CC)S(=O)(=O)c1ccc(N2CCOCC2)c(NC(=O)c2[nH]c(C)c(C(C)=O)c2C)c1 | 63* | 3 | -3 | -11 | 6
Cc1cc(C)c([C@@H]2C[C@H]3CN(C4CCCC4)C(=O)[C@]34CCCN24)c(-n2cccn2)c1 | 0 | 2 | -1 | -109 | 38*
COc1ccc(NC(=O)c2ccccc2NC(=O)CN2CCCCCC2)cc1 | -5 | -9 | 28* | -2 | -7
O=[N+]([O-])c1ccc(N2CCN(C(=S)NCc3ccc(Cl)cc3)CC2)cc1 | -5 | . | 34* | -19 | 6
O=C(Nc1ccn(CCCN2CCN(c3ccccc3)CC2)c(=O)n1)OCc1ccccc1 | -5 | 4 | 7 | 3 | 12
Cc1nn(Cc2c(Cl)cccc2Cl)c(C)c1NC(=O)c1cc(C(C)C)on1 | 64* | 4 | -3 | -3 | 9
CCN1C(=O)C2(SC(NC(C)=O)=NN2C(C)=O)c2cc(C)cc(C)c21 (centres undefined) | 5 | 2 | 50* | 0 | 7
CC(Nc1nc(-c2ccccc2O)nc2ccccc12)c1ccccc1 (centres undefined) | 29* | 9 | 5 | -17 | 1
O=C(C1=C[C@@H](c2ccc(Br)cc2)C[C@@H](OCCCCO)O1)N1CCCCCCC1 | . | . | -4 | -21 | .
O=C1c2ccccc2C(=O)c2c(NCc3cccnc3)cccc21 | 1 | -34 | . | . | -3
COc1ccc(C(=O)/C=C2/C(=O)Nc3ccccc32)cc1 | ? | 10 | 1 | 6 | -4
C[C@@H]1CN([C@H](C)CO)C(=O)c2cc(NC(=O)Nc3ccc(C(F)(F)F)cc3)ccc2O[C@H]1CN(C)C(=O)Nc1ccc(C(F)(F)F)cc1 | . | -2 | -2 | 11 | .
CC(C)CN(C(=O)c1cccc(S(=O)(=O)N2CCN(Cc3ccccc3)CC2)c1)C1CCS(=O)(=O)C1 (centres undefined) | 1 | -8 | 28* | 15 | 1
CCCNC(=O)N1CC2(CN(Cc3ccc(OC)cc3)C2)c2c(n(C)c3cc(OC)ccc23)[C@@H]1CO | . | . | 34* | . | .
COc1cccc(C2=NOC(C(=O)NCc3ccco3)C2)c1 (centres undefined) | 29* | 13 | . | . | 2
CC(=O)OCC1=C(C(=O)O)N2C(=O)C(NC(=O)CCn3nc(C)c(Cl)c3C)C2SC1 (centres undefined) | 2 | . | -3 | -19 | 33*
O=C(NCc1nc2ccccc2[nH]1)C1=C[C@@H](c2ccc3c(c2)OCO3)C[C@@H](OCCCCO)O1 | . | . | -2 | 17 | .
COc1ccc(-c2csc(=NCCO)n2-c2ccccc2)cc1 | -3 | -1 | 33* | -17 | 0
O=C(Nc1ccc2c(c1)OCO2)N1C[C@@H]2N[C@H](C1)C2c1ccc(C=Cc2ccccc2)cc1 (some centres undefined) | . | . | 56*! | 79* | -4
CC(C)NC(=O)N(C)C[C@H]1OCCCC[C@@H](C)Oc2ccc(NS(=O)(=O)c3cccs3)cc2C(=O)N([C@H](C)CO)C[C@H]1C | . | -4 | 0 | 16 | -3
COc1cc(NC(=O)c2ccccc2OCc2ccccc2)cc(OC)c1OC | 28* | 5 | 0 | 3 | 4
Clc1ccc(C2=Nn3c(nnc3-c3cc(-c4ccccc4)n[nH]3)SC2)cc1 | ? | 8 | . | . | .
O=C(c1ccccc1F)N1CC2(C1)[C@H](c1ccccc1)[C@@H](CO)N2CC1CC1 | . | . | 0 | 6 | -7
C[C@@H]1CN([C@@H](C)CO)C(=O)Cc2cc(NC(=O)Nc3ccc4c(c3)OCO4)ccc2O[C@H]1CN(C)Cc1ccc2c(c1)OCO2 | . | -6 | 25* | -15 | .
CC(=O)Nc1ccc2ccccc2c1 | 2 | -3 | . | . | .
SMILES | Glyco luc inh | RAD54 branch | MLL AF4-AF9 inh | RAD52 inh | FN deposition inh
C[C@@H]1CN([C@H](C)CO)C(=O)c2cccc(NC(=O)C3CCCCC3)c2O[C@@H]1CN(C)CC1CC1 | . | 2 | -2 | -5 | .
CC(C)NC(=O)N1C[C@@H]2C(c3ccccc3)[C@H](C1)N2Cc1ccc(F)cc1 (some centres undefined) | . | . | . | . | 5
O=C1C=CC2(O[C@H](c3ccccc3)[C@@H](c3ccccc3)O2)[C@H](Sc2ccccc2O)C1 | -20 | . | -2 | -1 | 45*
CC(=O)Nc1cccc2c1O[C@@H](CN(C)C)[C@@H](C)CN(C)C2=O | . | . | . | . | 3
COc1ccc(-c2ccc(C(=O)NCc3ccc(N4CCN(C)CC4)cc3)c3occc23)c(C)c1 | -8 | -3 | 37* | 35 | 6
C[C@H](CO)N1C[C@H](C)[C@H](CN(C)Cc2cccc(C(F)(F)F)c2)Oc2ncc(-c3ccc(F)cc3)cc2C1=O | . | . | 9 | 0 | 6
COc1ccc(-c2cc(NC=O)c3ncc(-c4cccc(C(C)=O)c4)n3c2)cc1 | 8 | 0 | -10 | -73 | .
O=C(Nc1ccc(Cl)cc1)N1[C@@H]2CNC[C@H]1C2c1ccc(/C=C/c2ccccc2)cc1 (some centres undefined) | . | . | 0 | 67*! | -5
C[C@@H]1CN([C@@H](C)CO)C(=O)c2cc(NC(=O)CCN3CCOCC3)ccc2O[C@@H]1CN(C)Cc1ccc(Cl)c(Cl)c1 | . | 1 | 2 | -18 | .
Cc1ccc(S(=O)(=O)N(C)C[C@@H]2OCCCC[C@H](C)Oc3ccc(NC(=O)NC4CCCCC4)cc3C(=O)N([C@@H](C)CO)C[C@H]2C)cc1 | . | -3 | 26* | 1 | 5
Cc1ccc(S(=O)(=O)N(C)C[C@H]2OCCCC[C@@H](C)Oc3ccc(NC(=O)CCCN(C)C)cc3C(=O)N([C@@H](C)CO)C[C@H]2C)cc1 | . | 23 | 5 | 51* | -6
CCN1CCCc2cc(CN(CCN3CCOCC3)C(=S)Nc3ccccc3C)ccc21 | -4 | . | 5 | -11 | -12
CC(C)C(=O)Nc1ccc2c(c1)C(=O)N(C)[C@H]1CC[C@@H](CC(=O)NCc3ccccc3F)O[C@H]1CO2 | . | 9 | . | . | -3
C[C@H]1CN([C@@H](C)CO)C(=O)Cc2cc(NC(=O)CCCN(C)C)ccc2O[C@@H]1CN(C)Cc1ccc(Oc2ccccc2)cc1 | . | 20 | 12 | 52* | .
Cc1ccc(CS(=O)Cc2ccc(C(=O)NC3CCCCCC3)o2)cc1 (centres undefined) | 2 | -8 | 1 | -18 | -17
CN1CCN(C2Cc3ccccc3Sc3cc(C(F)(F)F)ccc32)CC1 (centres undefined) | . | . | 26* | 36 | -8
CO[C@@H]1CN(C)C(=O)c2cc(NC(C)=O)ccc2OC[C@H](C)N(CC2CC2)C[C@@H]1C | . | 3 | -1 | 14 | 2
